# Screens from PubChem BioAssay.
# A selection: hits, their analogues and other compounds. The true share with any hit is near 3.1%.
# RAM inhibit = inhibitors of the yeast RAM network; hit rate 1.8% among 190,000; inhibition, % at 50 µM; S. cerevisiae dse1pr::URA3 reporter, 5-FOA growth OD615, 2 d; analog-sensitive cbk1-as2 kinase mutant strain;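 active = inhibition above a set limit, 3 SD over mean compound inhibition, cut at about 8.4% in these data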;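 note: 0% = DMSO-only wells with no growth and 100% = 10 µM 1-NA-PP1 full growth; inhibition rescues growth on 5-FOA so higher OD means more RAM inhibition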
# Yeast growth inh = reduces growth of yeast BB579 in restrictive medium. hit rate 0.51% among 140,000. S. cerevisiae BB579 growth, OD615, 48 h. inhibition, % at 10 µM;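 active = inhibition above a set limit, 3 SD over the mean compound inhibition, cut at about 44% in these data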
#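 controls = amphotericin B 10 µg/mL, positive | assay system = DeaD yeast strain BB579 | schedule = 48 h compound exposure at 30 °C after 4 h preincubation | detection = OD615 turbidity measurement | medium = restrictive CSMM-D medium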
# Insulin prom inh = TRM-6 insulin promoter activity inhibition; hit rate 0.9% among 130,000; inhibition, % at 2 µM; TRM-6 cells, insulin promoter-eGFP reporter, imaging; reporter expression induced with tamoxifen;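 active = inhibition above the mean plus 3 SD, with well images judged a real hit on visual review, cut at about 60% in these data, passing the limit was not always enough; inconclusive = inhibition over the cutoff but images rejected on review; inactive = inhibition not above the cutoff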
# Yeast lifespan up = extends the lifespan of yeast; S. cerevisiae growth with nicotinamide, OD615; deaD strain in restrictive glucose medium; hit rate 0.68% among 130,000; inhibition of the nicotinamide effect, % at 10 µM; AID 775;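 active = inhibition above a set limit, placed 3 SD over the median of all compounds, cut at about 26% in these data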;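 note: 0% = nicotinamide-treated wells and 100% = cells grown without nicotinamide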
#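 Assay system: DeaD-strain S. cerevisiae. Medium: CSMM-D glucose medium, restrictive. Reagent: nicotinamide, 1.5 mM, co-present with compound. Compound: 10 µM single point, 0.25% DMSO. Schedule: culture preincubation 4 h, compound exposure 48 h, both 30 °C. Detection: absorbance at 615 nm.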
# Ins promoter up = MIN6 insulin promoter up-regulation | MIN6 insulin promoter-GFP reporter, high-content imaging; hits give high values | z-score at 5 µM | hit rate 0.3% among 190,000;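 active = z-score above 3 at 5 µM with at least 500 cells counted in the well; inconclusive = wells under 500 cells, flagged as cytotoxic or low count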
# Starred values were filed as active, the others as inactive; i = inactive; ? = inconclusive; . = not tested or not shown.
SMILES,RAM inhibit,Yeast growth inh,Insulin prom inh,Yeast lifespan up,Ins promoter up
COc1ccc(/C=C/C(=O)OCC(=O)Nc2cc(C(F)(F)F)ccc2Cl)cc1,1,-39,0,-2,-0.34
COc1ccc(-n2c(Cc3cccn3C)nnc2SCC(=O)Nc2ccc(C(C)=O)cc2)cc1,4,-15,.,-5,1.1
COC(=O)c1cnn2c(C(F)(F)F)cc(-c3ccc(F)cc3)nc12,1,-10,.,-26,4.2*
COc1ccc(CNC(=O)c2csc(Cc3ccc(OC)cc3)n2)cc1,3,-69,17,-2,.
CC(C)N(Cc1nc(-c2ccccc2)no1)C(=O)CN(C)S(=O)(=O)c1ccccc1,8.7*,-37,-7,-8,0
O=C(NCc1ccccc1Cl)C1CCC(CNc2c(N3CCOCC3)c(=O)c2=O)CC1 (configuration not stated),.,.,.,.,-1.8
CCOCCCNC(=S)N1C2CCC1CC(NC(=O)NC13CC4CC(CC(C4)C1)C3)C2 (configuration not stated),1,-41,-46,-4,-0.31
CSC1=NCCN1S(=O)(=O)c1ccc(C)cc1,1,.,79*,.,0.08
CCOc1ccc(S(=O)(=O)n2cc(-c3ccc(F)cc3)c(N)n2)cc1,6,-7,87*,-4,.
CCOc1nc(-c2ccccc2)ccc1-c1noc(-c2cccs2)n1,11*,-2,-31,0,0.19
COC(=O)COc1cccc(NC(=O)c2cccc(C)c2)c1,0,.,42,.,0.08
COc1ccc(/C=C/C(=O)c2ccccc2)cc1COc1ccccc1F,10*,-35,43,2,.
Cc1ccc(/C=C/C(=O)NCc2ccco2)o1,1,-14,-48,-2,-0.42
CO/N=C/c1ccc(Oc2ccc(C)cc2)c([N+](=O)[O-])c1,0,.,.,.,0.28
COc1cc(OC)cc(C(=O)N2CCN(Cc3ccccc3[N+](=O)[O-])CC2)c1,0,.,33,.,-0.56
CC1=C(C(=O)OCc2ccc(C)cc2)C(c2ccc(O)c([N+](=O)[O-])c2)NC(=O)N1 (configuration not stated),8,.,89*,.,-0.77
Cc1ccc(NC(=O)Cn2nnc(-c3ccccc3NC(=O)c3cccs3)n2)cc1,8.4*,-51,-14,-1,0.1
O=C(O)CC12CSc3[nH]c(=O)sc3C1c1ccccc1OC2=O (configuration not stated),2,-10,.,-9,3.2*
Clc1ccc2c(NCc3ccccn3)ncnc2c1,0,22,71,-10,0.84
O=C1C2C(c3ccccc3)C=CC(c3ccccc3)C2C(=O)N1c1ccccn1 (configuration not stated),0,-57,36,30*,-0.14
Nc1c(-c2ccccc2)c(CN2CCOCC2)nn1-c1ccc(C(=O)O)cc1,0,-31,9,1,0.71
O=C(/C=C/Nc1nccs1)C(F)(F)Cl,0,.,.,.,-1.2
COC(=O)c1cn(CC(=O)N2CCCCCC2)c2ccccc12,0,-28,-381,-26,0.55
CC(=O)Nc1ccc(Nc2cc(C)nc3c(-c4ccccc4)cnn23)cc1,1,-36,75*,-10,-0.42
Cc1ccc(-c2csc3nnc(SCC(=O)NCc4ccc5c(c4)OCO5)n23)cc1,1,-65,-16,-17,0.29
SMILES,RAM inhibit,Yeast growth inh,Insulin prom inh,Yeast lifespan up,Ins promoter up
O=C(CS(=O)(=O)c1cn(Cc2ccc(F)cc2)c2ccccc12)N1CCOCC1,1,.,.,.,0.22
CC1CCN(C(=O)CNS(=O)(=O)c2ccc(Br)s2)CC1,-1,-53,8,-3,3.4*
CC(C)OCCCN1CN(S(=O)(=O)c2cccc(Cl)c2)c2nc3ccccc3nc21,9.1*,-33,-34,0,0.5
COc1ccc(/C=C(/C(=O)c2ccc(Cl)cc2Cl)n2cncn2)cc1,-2,-12,.,43*,0.3
O=C(NCCSc1ccccc1)c1cncc(Br)c1,2,4,75*,-17,-0.6
N#CC1=C(N)NC(SCc2ccccc2)=C(C#N)C12CCCC2,4,-44,6,1,-0.31
O=C(NCCc1ccccc1)NC1CCCCC1,-1,19,80*,-11,-0.63
COc1cccc(/C=C/C(=O)c2c(O)cc(C)oc2=O)c1O,1,-12,-26,47*,-0.67
Cc1ccc(S(=O)(=O)n2c3ccc(Cl)cc3c3nc(C)sc32)cc1,5,-20,80*,-8,-1.1
COc1cc(/C=C2/SC(=O)N(Cc3ccccc3Cl)C2=O)ccc1OCc1ccncc1,8,-43,17,-22,0.03
CC(NC(=O)/C(C#N)=C1\N=C(NC(=O)c2cccs2)c2ccccc21)c1ccccc1 (configuration not stated),2,-33,-79,7,4*
CCCCn1nnc(NC(=O)c2ccc(-c3cccc(Cl)c3)o2)n1,8.4*,-39,0,-19,.
CCOC(=O)c1c(NC(=O)CSc2nnc(C)s2)sc2c1CCC(C)C2 (configuration not stated),8.9*,-26,20,.,.
CCOC(=O)CSc1cc(C)c(C#N)c2nc3ccccc3n12,3,.,.,.,-0.43
CC(C)COC(=O)Cn1cnc2ccc(Br)cc2c1=O,-1,-14,.,27*,-0.5
C=CCNc1oc(Cc2cccc3ccccc23)nc1C#N,6,-5,.,-6,-0.04
NC(=O)c1cccnc1Nc1cccc(F)c1,-1,-4,87*,-5,-0.64
CCC1CCC(NC(=O)Nc2cccc(OC)c2)CC1 (configuration not stated),7,.,.,.,0.03
CC(C)=C1SC(N2CCN(c3ccc(Cl)cc3)CC2)=NC1=O,2,.,71*,.,-1
COCCCNc1nc(=S)[nH]c2cc(OC)c(OC)cc12,2,-52,.,-2,0.13
CCOC(=O)c1ccc2c(c1)n(CCO)c(C)[n+]2CC,1,8,-25,71*,-0.75
CSc1nc2ccc(S(=O)(=O)N(C)C)cc2s1,1,-18,-3,6,-0.19
COc1cc(Cl)c(C)cc1NC(=O)CN(C)Cc1cccc(OC)c1OC,0,.,.,.,3.4*
COc1ccc(C2=NOC(C(=O)Nc3ccc(C(C)=O)cc3)C2)cc1OC (configuration not stated),4,-50,.,-12,.
Cc1cc(=O)[nH]c2c1c(C)nn2-c1ccccc1,1,-31,61*,.,-0.29
C=CCn1c(C)cc(C(=O)COc2ncnc3sccc23)c1C,2,-21,.,44*,-0.77
Cc1ccc2nc(NC(=O)CN(C)S(=O)(=O)c3ccc(Br)s3)sc2c1,3,-35,66*,-2,.
CCSc1nnc(-c2ccccc2NC(C)=O)c(=O)[nH]1,0,-12,71*,-12,.
